Measured values as given in ChEMBL document CHEMBL2417522, “N-aryl-6-methoxy-1,2,3,4-tetrahydroquinolines: a novel class of antitumor agents targeting the colchicine site on tubulin” (Eur J Med Chem, 2013).
Values after ≈ are worked out from the molar mass of the structure shown. Active and inactive are the calls of the source. No cut-off for these calls is given here.

Experiments:
[1] = tested on: KB; assay: Cytotoxicity against human KB cells by SRB method; format: functional
[2] = tested on: A549; assay: Cytotoxicity against human A549 cells by SRB method; format: functional
[3] = Cytotoxicity against human KBVIN cells by SRB method; format: functional
[4] = tested on: DU-145; assay: Cytotoxicity against human DU145 cells by SRB method; format: functional
[5] = molecular target: Tubulin; assay: Inhibition of tubulin assembly (unknown origin) preincubated for 15 mins followed by GTP addition measured after 20 mins by turbidimetric analysis; format: protein-complex assay, Homo sapiens
[6] = […] partition coefficient, log P of the compound at pH 7.4 after 24 hrs by HPLC analysis; format: physicochemical
In short: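 Compound dissolved at 1.0 mg/mL in […]. Log P taken from the ratio of HPLC peak areas in the […] and water phases.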

[7] = molecular target: T1, Tubulin (Homo sapiens) (UniProt P68371+Q9H4B7+P0DPH7+P68366+Q13509+Q71U36+P04350+Q3ZCM7+P07437+P68363+Q9BQE3+Q6PEY2+Q13885+Q9BVA1+Q9BUF5); assay: Competitive inhibition of [3H]colchicine binding to tubulin (unknown origin) at 5 uM after 10 mins by radioligand displacement assay; format: protein-complex assay
In short: (§1)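 [3H]colchicine binding: 1.0 µM tubulin, 5.0 µM [3H]colchicine and inhibitor at 5.0 or 1.0 µM, 10 min at 37 °C, when control binding reaches about 40–60% of maximum. […] Percent inhibition reported.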

[8] = Aqueous solubility of the compound at pH 7.4 after 4 hrs by HPLC-UV method; format: physicochemical; conditions: buffer, pH 7.4, 4 h
In short: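 Solubility at pH 7.4: DMSO stock (1.0 mg/mL) diluted into phosphate buffer, final DMSO 1%; stirred 4 h at rt, centrifuged; saturated supernatant quantified by HPLC–UV against a standard curve (50–0.20 µg/mL in ACN). Triplicate samples.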

[9] = tested on: Liver microsomes; assay: Half life in human liver microsomes at 1 uM by LC-MS analysis; format: ADME, Microsome
[10] = molecular target: T1, Tubulin (Homo sapiens); assay: Competitive inhibition of [3H]colchicine binding to tubulin (unknown origin) at 1 uM after 10 mins by radioligand displacement assay; format: protein-complex assay; in short: as §1
[11] = tested on: KBVIN; assay: Cytotoxicity against human KBVIN cells at 60 uM by SRB method; format: functional, cell-based
[12] = tested on: KB; assay: Cytotoxicity against human KB cells at 60 uM by SRB method; format: functional, cell-based
[13] = tested on: DU-145; assay: Cytotoxicity against human DU145 cells at 60 uM by SRB method; format: functional, cell-based
[14] = tested on: A549; assay: Cytotoxicity against human A549 cells at 60 uM by SRB method; format: functional, cell-based

| IC50 [5] | logD at 24 h [6] | inhibition [7] | solubility [8] | t1/2 [9] | inhibition [10] | SMILES | GI50 [1] | GI50 [2] | GI50 [3] | GI50 [4] | growth inhibition (GI) [11] | growth inhibition (GI) [12] | growth inhibition (GI) [13] | growth inhibition (GI) [14] |
| --- | --- | --- | --- | --- | --- | --- | --- | --- | --- | --- | --- | --- | --- | --- |
|  |  |  |  |  |  | COC(=O)c1cc(Cl)cc(N(C)c2ccc(OC)cc2)c1 | 1.61 µM | 1.6 µM | 1.57 µM | 1.46 µM |  |  |  |  |
|  |  |  |  |  |  | COC(=O)c1ccc(Cl)cc1N(C)c1ccc(OC)cc1 | 1.98 µM | 3.36 µM | 1.89 µM | 1.68 µM |  |  |  |  |
| 1.6 µM | 4.33 | 69% | 0.16 µg/mL (≈ 0.426 µM) |  |  | COc1ccc(N(C)c2cc(Br)cc(C(=O)NC3CC3)c2)cc1 | 0.17 µM |  |  |  |  |  |  |  |
| 1 µM | 3.98 | 87% | 3.21 µg/mL (≈ 10.5 µM) | 7.89 min | 61% | COc1ccc2c(c1)CCCN2c1cc(C)nc2ccccc12 | 0.091 µM | 0.045 µM | 0.055 µM | 0.038 µM |  |  |  |  |
|  |  |  |  |  |  | CNC(=O)c1cc(Br)cc(N2CCCc3cc(OC)ccc32)c1 | 0.63 µM | 0.37 µM | 0.93 µM | 0.56 µM |  |  |  |  |
|  |  |  |  |  |  | COc1ccc(N(C)c2cc(Cl)ccc2CO)cc1 | 19.5 µM | 21.7 µM | 18.1 µM | 16 µM |  |  |  |  |
|  |  |  |  |  |  | COC(=O)c1ccc(Cl)nc1N(C)c1ccc(OC)cc1 | 0.26 µM | 0.23 µM | 0.2 µM | 0.21 µM |  |  |  |  |
|  |  |  |  |  |  | CNC(=O)c1ccc(Cl)cc1N(C)c1ccc(OC)cc1 | 188 µM | 43.2 µM | 61 µM | 98.9 µM |  |  |  |  |
|  |  |  |  |  |  | COc1ccc(N(C)c2cc(Br)cc(C(=O)NC3CCCC3)c2)cc1 | 0.12 µM |  |  | 0.11 µM |  |  |  |  |
|  |  |  |  |  |  | CNC(=O)c1cc(N(C)c2ccc(OC)cc2)cc(C(F)(F)F)c1 | 12.3 µM | 14.7 µM | 12.6 µM | 11.9 µM |  |  |  |  |
| 1 µM | 3.65 | 98% | 7.67 µg/mL (≈ 25.1 µM) | 25.19 min | 89% | COc1ccc2c(c1)CCCN2c1nc(C)nc2ccccc12 | 0.011 µM | 0.018 µM | 0.018 µM | 0.015 µM |  |  |  |  |
| 0.92 µM | 1.07 | 95% | 7.21 µg/mL (≈ 22.5 µM) | 25.97 min | 76% | CNc1nc(N2CCCc3cc(OC)ccc32)c2ccccc2n1 | 0.025 µM | 0.027 µM | 0.029 µM | 0.023 µM |  |  |  |  |
| 2.2 µM | 4.02 | 71% | 0.81 µg/mL (≈ 2.32 µM) |  |  | CNC(=O)c1cc(Br)cc(N(C)c2ccc(OC)cc2)c1 | 0.21 µM | 0.25 µM | 0.14 µM | 0.16 µM |  |  |  |  |
|  |  |  |  |  |  | COc1ccc2c(c1)CCCN2c1cccc2ccccc12 | 15.6 µM | 17.8 µM | 17.6 µM | 14.8 µM |  |  |  |  |
| 1 µM | 4.75 | 75% | 0.26 µg/mL (≈ 0.648 µM) |  |  | COc1ccc2c(c1)CCCN2c1cc(Br)cc(C(=O)NC2CC2)c1 | 0.16 µM | 0.17 µM | 0.19 µM | 0.15 µM |  |  |  |  |
|  |  |  |  |  |  | COc1ccc(N(C)c2cc(Br)cc(C(=O)O)c2)cc1 |  |  |  |  | inactive | inactive | inactive | inactive |
|  |  |  |  |  |  | COC(=O)c1cc(Cl)cc(N2CCCc3cc(OC)ccc32)c1 | 2.33 µM | 2.23 µM | 1.78 µM | 1.51 µM |  |  |  |  |
|  |  |  |  |  |  | CNC(=O)c1cc(Cl)cc(N2CCCc3cc(OC)ccc32)c1 | 1.04 µM | 0.74 µM | 0.43 µM | 1.02 µM |  |  |  |  |
|  |  |  |  |  |  | CNC(=O)c1cc(Cl)cc(N(C)c2ccc(OC)cc2)c1 | 0.3 µM | 0.27 µM | 0.23 µM | 0.23 µM |  |  |  |  |
|  |  |  |  |  |  | COC(=O)c1cc(N(C)c2ccc(OC)cc2)cc(C(F)(F)F)c1 | 13.5 µM | 15.1 µM | 13.1 µM | 11.5 µM |  |  |  |  |
|  |  |  |  |  |  | CC(=O)O[C@H]1C(=O)[C@@]2(C)[C@H]([C@H](OC(=O)c3ccccc3)[C@]3(O)C[C@H](OC(=O)[C@H](O)[C@@H](NC(=O)c4ccccc4)c4ccccc4)C(C)=C1C3(C)C)[C@]1(OC(C)=O)CO[C@@H]1C[C@@H]2O [PACLITAXEL] | 0.0064 µM | 0.0076 µM | 1.21 µM | 0.006 µM |  |  |  |  |
|  |  |  |  |  |  | COC(=O)c1cc(Br)cc(N(C)c2ccc(OC)cc2)c1 | 1.36 µM | 1.24 µM | 1.2 µM | 0.97 µM |  |  |  |  |
|  |  |  |  |  |  | COC(=O)c1cc(Br)cc(N2CCCc3cc(OC)ccc32)c1 | 1.37 µM | 1.12 µM | 1.27 µM | 1.28 µM |  |  |  |  |
|  |  |  |  |  |  | COCc1ccc(Cl)cc1N(C)c1ccc(OC)cc1 | 5.24 µM | 4.53 µM | 2.85 µM | 3.13 µM |  |  |  |  |
|  |  |  |  |  |  | COc1ccc(N(C)c2cc(Br)cc(C(=O)N(C)C)c2)cc1 | 6.52 µM | 2.83 µM | 2.38 µM | 3.34 µM |  |  |  |  |

| SMILES | IC50 [5] | logD at 24 h [6] | inhibition [7] | solubility [8] | t1/2 [9] | inhibition [10] | GI50 [1] | GI50 [2] | GI50 [3] | GI50 [4] | growth inhibition (GI) [11] | growth inhibition (GI) [12] | growth inhibition (GI) [13] | growth inhibition (GI) [14] |
| --- | --- | --- | --- | --- | --- | --- | --- | --- | --- | --- | --- | --- | --- | --- |
| COc1ccc2c(c1)CCCN2c1nc(Cl)nc2ccccc12 | 0.93 µM | 4.13 | 99% |  |  | 95% |  |  |  | 0.0015 µM |  |  |  |  |
